Publication PMC12124638 (Journal of medicinal chemistry, 2017)
Non-standard residues stand in square brackets, D forms with d. Residues, ends and D or L forms follow the SMILES beside them. *: point of attachment. Cha = N[C@@H](CC1CCCCC1)C(=O)O; Decanoyl = CCCCCCCCCC(=O)*; Heptanoyl = CCCCCCC(=O)*; Octanoyl = CCCCCCCC(=O)*; Dab = NCC[C@H](N)C(=O)O; Hexanoyl = CCCCCC(=O)*

Legend:
[1] = system: Acinetobacter baumannii ATCC 19606; assay: Sensitization to antibiotics, checkerboard MIC; type: cell-based; conditions: for Sensitization factor, rifampicin, Acinetobacter baumannii ATCC 19606: ratio of the MIC in the absence of paenipeptins to that in the presence of 4 μg/mL
[2] = system: Klebsiella pneumoniae ATCC 13883; assay: Sensitization to antibiotics, checkerboard MIC; type: cell-based; conditions: for Sensitization factor, rifampicin, Klebsiella pneumoniae ATCC 13883: ratio of the MIC in the absence of paenipeptins to that in the presence of 4 μg/mL; for Sensitization factor, clarithromycin, Klebsiella pneumoniae ATCC 13883: MIC without / with 4 μg/mL paenipeptin
[3] = system: methicillin-resistant S. aureus ATCC 43300
P. aeruginosa ATCC 27853 [4] = system: P. aeruginosa ATCC 27853
[5] = system: methicillin-resistant S. aureus strain LAC; assay: Catheter-associated biofilm in vitro; type: cell-based, Staphylococcus aureus; conditions: for reduction of viable biofilm-associated S. aureus cells: established catheter biofilm, n=6 catheters
S. aureus ATCC 29213 [6] = assay: Potassium ion release assay, PBFI probe; type: cell-based, Staphylococcus aureus; conditions: PBFI fluorescence; tested 8–64 μg/mL
P. aeruginosa ATCC 27853 [7] = assay: Cytoplasmic membrane integrity assay, DiSC3; type: cell-based, Pseudomonas aeruginosa; conditions: increase of DiSC3(5) fluorescence; tested 8–64 μg/mL; buffer with 0.2 mM EDTA
P. aeruginosa ATCC 27853 [8] = assay: Potassium ion release assay, PBFI probe; type: cell-based, Pseudomonas aeruginosa; conditions: PBFI fluorescence; tested 8–64 μg/mL
P. aeruginosa ATCC 27853 [9] = assay: Catheter-associated biofilm in vitro; type: cell-based, Pseudomonas aeruginosa; conditions: 40× MIC (40 μg/ml), 72 h exposure, n=6
P. aeruginosa ATCC 27853 [10] = assay: Time-kill assay; type: cell-based, Pseudomonas aeruginosa
Summary of the method: (§1)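 Time-kill is run with test compound at 8, 16 and 32 μg/mL. Surviving cells are counted by plating on TSA at 0, 2, 4, 6 and 24 h. Three independent experiments are run, one replicate each. Results are given as mean ± standard deviation, and final-timepoint counts are compared by ANOVA with Tukey HSD.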

S. aureus ATCC 29213 [11] = assay: Time-kill assay; type: cell-based, Staphylococcus aureus; conditions: for reduction of viable S. aureus cells: after 4 h
Summary of the method: as §1

P. aeruginosa ATCC 27853 [12] = assay: Impact of purified lipopolysaccharide; type: cell-based, Pseudomonas aeruginosa; conditions: LPS from E. coli O111:B4 at 100 μg/ml; analogue 17 at 16 μg/mL; 37°C, 60 min
Summary of the method: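 Cells are diluted in TSB to about 10^6 CFU/mL. E. coli O111:B4 LPS (final 10, 25, 50 or 100 μg/mL) is added, then test compound at final 16 μg/mL. Incubation is 60 min at 37 °C with shaking at 200 rpm. Survivors are counted on TSA. Three independent experiments are run, one replicate each. Counts are analysed by ANOVA and Tukey HSD.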

[13] = system: Escherichia coli ATCC 25922; assay: MIC in 95% human serum; type: cell-based; conditions: against both E. coli and S. aureus; 95% human serum versus TSB
S. aureus ATCC 29213 [14] = assay: Cytoplasmic membrane integrity assay, DiSC3; type: cell-based, Staphylococcus aureus; conditions: increase of DiSC3(5) fluorescence; tested 8–64 μg/mL
[15] = cited from earlier work
Gram-negative bacteria = conditions: cited from earlier work
E. coli UAMS-ECPR1 = assay: MIC, polymyxin-resistant strain; type: cell-based, Escherichia coli; conditions: polymyxin-resistant derivative of E. coli ATCC 25922
[16] = system: Klebsiella pneumoniae AR 0109; assay: MIC, polymyxin-resistant strain; type: cell-based; conditions: FDA-CDC Antibiotic-Resistance Bank
K. pneumoniae UAMS-KPPR1 = assay: MIC, polymyxin-resistant strain; type: cell-based, Klebsiella pneumoniae; conditions: polymyxin-resistant derivative of K. pneumoniae ATCC 13883
K. pneumoniae UAMS-KPPR3 = assay: MIC, polymyxin-resistant strain; type: cell-based, Klebsiella pneumoniae; conditions: polymyxin-resistant derivative of K. pneumoniae ATCC 13883
E. coli UAMS-ECPR2 = type: cell-based, Escherichia coli; conditions: polymyxin-resistant derivative of E. coli ATCC 25922
[17] = MIC without / with 4 μg/mL paenipeptin

CCCCCC(=O)N[C@@H](CCN)C(=O)N[C@H](C(=O)N[C@@H](CCN)C(=O)N[C@H](Cc1ccccc1)C(=O)N[C@@H](CC(C)C)C(=O)N[C@@H](CCN)C(=O)N[C@@H](C(=O)N[C@@H](CC(C)C)C(=O)N[C@@H](CO)C(N)=O)C(C)C)[C@@H](C)CC [Analogue 1] (Hexanoyl-[Dab]I[Dab][dF]L[Dab][dV]LS-NH2)
Sensitization factor, rifampicin, Acinetobacter baumannii ATCC 19606 [1]: 4,096–8,192
Sensitization factor, rifampicin, Klebsiella pneumoniae ATCC 13883 [2]: 8,192

CCCCCCC(=O)N[C@@H](CCN)C(=O)N[C@H](C(=O)N[C@@H](CCN)C(=O)N[C@H](Cc1ccccc1)C(=O)N[C@@H](CC(C)C)C(=O)N[C@@H](CCN)C(=O)N[C@@H](C(=O)N[C@@H](CC(C)C)C(=O)N[C@@H](CO)C(N)=O)C(C)C)C(C)C [Analogue 2] (Heptanoyl-[Dab]V[Dab][dF]L[Dab][dV]LS-NH2)
Sensitization factor, rifampicin, Acinetobacter baumannii ATCC 19606 [1]: 256–512
Sensitization factor, rifampicin, Klebsiella pneumoniae ATCC 13883 [2]: 4,096

CCCCCCCC(=O)N[C@@H](CCN)C(=O)N[C@H](C(=O)N[C@@H](CCN)C(=O)N[C@H](Cc1ccccc1)C(=O)N[C@@H](CC(C)C)C(=O)N[C@@H](CCN)C(=O)N[C@@H](C(=O)N[C@@H](CC(C)C)C(=O)N[C@@H](CCN)C(N)=O)C(C)C)[C@@H](C)CC [Analogue 9] (Octanoyl-[Dab]I[Dab][dF]L[Dab][dV]L[Dab]-NH2)
Sensitization factor, clarithromycin, Acinetobacter baumannii ATCC 19606 [1, 17]: 4,096–8,192
Sensitization factor, erythromycin, Acinetobacter baumannii ATCC 19606 [1, 17]: 128–256
Sensitization factor, vancomycin, Acinetobacter baumannii ATCC 19606 [1, 17]: 64–128
Sensitization factor, rifampicin, Acinetobacter baumannii ATCC 19606 [1]: 8,192
Sensitization factor, clarithromycin, Klebsiella pneumoniae ATCC 13883 [2]: 2,048
Sensitization factor, rifampicin, Klebsiella pneumoniae ATCC 13883 [2]: ≥8,192

CCCCCCCC(=O)N[C@@H](CCN)C(=O)N[C@@H](CCN)C(=O)N[C@@H](CCN)C(=O)N[C@H](Cc1ccccc1)C(=O)N[C@@H](CC(C)C)C(=O)N[C@@H](CCN)C(=O)N[C@@H](C(=O)N[C@@H](CC(C)C)C(=O)N[C@@H](CCN)C(N)=O)C(C)C [Analogue 10] (Octanoyl-[Dab][Dab][Dab][dF]L[Dab][dV]L[Dab]-NH2)
Sensitization factor, rifampicin, Acinetobacter baumannii ATCC 19606 [1]: 256–512
MIC, S. aureus ATCC 43300 [3]: >32 µg/mL
MIC, P. aeruginosa ATCC 27853 (P. aeruginosa ATCC 27853 [4]): 16 to 32 µg/mL
MIC, A. baumannii ATCC 19606 (A. baumannii ATCC 19606): >32 µg/mL

CCCCCCCCCC(=O)N[C@@H](CCN)C(=O)N[C@H](C(=O)N[C@@H](CCN)C(=O)N[C@H](Cc1ccccc1)C(=O)N[C@@H](CC(C)C)C(=O)N[C@@H](CCN)C(=O)N[C@@H](C(=O)N[C@@H](CC(C)C)C(=O)N[C@@H](CO)C(N)=O)C(C)C)[C@@H](C)CC [Analogue 12] (Decanoyl-[Dab]I[Dab][dF]L[Dab][dV]LS-NH2)
activity in the context of an established catheter-associated biofilm ([5]; data not shown): no activity

CCCCCCCCCC(=O)N[C@@H](CCN)C(=O)N[C@H](C(=O)N[C@H](C(=O)N[C@H](CC(C)C)C(=O)N[C@@H](CC(C)C)C(=O)N[C@@H](CCN)C(=O)N[C@@H](C(=O)N[C@@H](CC(C)C)C(=O)N[C@@H](CO)C(N)=O)C(C)C)[C@@H](C)O)[C@@H](C)CC [Analogue 13] (Decanoyl-[Dab]IT[dL]L[Dab][dV]LS-NH2)
synergism with rifampicin, in words ([1]; against Acinetobacter and Klebsiella): did not show synergism
MIC, S. aureus ATCC 43300 [3]: >32 µg/mL
MIC, A. baumannii ATCC 19606 (A. baumannii ATCC 19606): >32 µg/mL

CC[C@H](C)[C@H](NC(=O)[C@H](CCN)NC(=O)[C@@H](N)CC1CCCCC1)C(=O)N[C@@H](CCN)C(=O)N[C@H](Cc1ccccc1)C(=O)N[C@@H](CC(C)C)C(=O)N[C@@H](CCN)C(=O)N[C@@H](C(=O)N[C@@H](CC(C)C)C(=O)N[C@@H](CO)C(N)=O)C(C)C [Analogue 16] (H-[Cha][Dab]I[Dab][dF]L[Dab][dV]LS-NH2)
Sensitization factor, ampicillin, Acinetobacter baumannii ATCC 19606 [1, 17]: 2–4
Sensitization factor, clarithromycin, Acinetobacter baumannii ATCC 19606 [1, 17]: 2,048
Sensitization factor, vancomycin, Acinetobacter baumannii ATCC 19606 [1, 17]: 32–64
Sensitization factor, rifampicin, Acinetobacter baumannii ATCC 19606 [1]: 4,096
Sensitization factor, clarithromycin, Klebsiella pneumoniae ATCC 13883 [2]: 2,048–4,096
Sensitization factor, rifampicin, Klebsiella pneumoniae ATCC 13883 [2]: ≥8,192

CC(C)C[C@H](NC(=O)[C@@H](Cc1ccccc1)NC(=O)[C@H](CCN)NC(=O)[C@H](Cc1ccccc1)NC(=O)[C@H](CCN)NC(=O)[C@@H](N)CC1CCCCC1)C(=O)N[C@@H](CCN)C(=O)N[C@H](CC(C)C)C(=O)N[C@@H](Cc1ccccc1)C(=O)N[C@@H](CO)C(N)=O [Analogue 17] (H-[Cha][Dab]F[Dab][dF]L[Dab][dL]FS-NH2)
concentration that significantly released intracellular potassium ions (S. aureus ATCC 29213 [6]): 32 to 64 µg/mL
concentration that depolarized the membrane potential (P. aeruginosa ATCC 27853 [7]): ≥ 16 µg/mL
concentration that significantly released intracellular potassium ions (P. aeruginosa ATCC 27853 [8]): 32 to 64 µg/mL
reduction of viable biofilm-associated S. aureus cells ([5]; 40 μg/mL (5 × MIC), 72 h exposure): 3 log
reduction of viable biofilm-associated S. aureus cells ([5]; 160 μg/mL (20 × MIC), 72 h exposure): 5 log
catheters completely cleared of viable bacteria ([5]; 20 times the MIC of each antibiotic, six catheters, 72 h exposure): 50%
reduction in the number of viable P. aeruginosa cells in an established biofilm (P. aeruginosa ATCC 27853 [9]): 2.6 log
reduction of viable P. aeruginosa cells (P. aeruginosa ATCC 27853 [10]; 8 μg/ml, 2 h): 2.2 log
viable P. aeruginosa cells at 24 h (P. aeruginosa ATCC 27853 [10]; 8 μg/ml, 24 h): significant bacterial regrowth
reduction of viable P. aeruginosa cells (P. aeruginosa ATCC 27853 [10]; 16 μg/ml, within 2 h): 3.7 logs
viable P. aeruginosa cells after 24 h exposure (P. aeruginosa ATCC 27853 [10]; 32 μg/ml or 16 μg/ml, 24 h): no viable cells were detected
reduction of viable P. aeruginosa cells (P. aeruginosa ATCC 27853 [10]; 32 μg/ml, within 2 h): 5.1 logs
viable S. aureus cells on exposure (S. aureus ATCC 29213 [11]; 8 μg/ml): Regrowth
reduction of viable S. aureus cells (S. aureus ATCC 29213 [11]; 16 μg/ml): 3.1 logs
reduction of viable S. aureus cells (S. aureus ATCC 29213 [11]; 32 μg/ml): 5.4 logs
impact of purified LPS on bactericidal activity (P. aeruginosa ATCC 27853 [12]): neutralized the bactericidal activity
increase in MIC in the presence of human serum [13]: 8 to 16 fold
reduction in activity in the presence of human serum [13]: 88–94%
concentration that depolarized the membrane potential (S. aureus ATCC 29213 [14]): ≥ 16 µg/mL

CCCCCCCCCC(=O)N[C@@H](Cc1c[nH]c2ccccc12)C(=O)N[C@H](CC(N)=O)C(=O)N[C@@H](CC(=O)O)C(=O)N[C@@H]1C(=O)NCC(=O)N[C@@H](CCCN)C(=O)N[C@@H](CC(=O)O)C(=O)N[C@H](C)C(=O)N[C@@H](CC(=O)O)C(=O)NCC(=O)N[C@H](CO)C(=O)N[C@@H]([C@H](C)CC(=O)O)C(=O)N[C@@H](CC(=O)c2ccccc2N)C(=O)O[C@@H]1C [daptomycin]
bound to plasma proteins [15]: 94%

CO[C@H]1/C=C/O[C@@]2(C)Oc3c(C)c(O)c4c(O)c(c(/C=N/N5CCN(C)CC5)c(O)c4c3C2=O)NC(=O)/C(C)=C\C=C\[C@H](C)[C@H](O)[C@@H](C)[C@@H](O)[C@@H](C)[C@H](OC(C)=O)[C@@H]1C [rifampicin, reference compound]
MIC of rifampicin against Gram-negative bacteria without C10X (Gram-negative bacteria): 8 to 32 µg/mL
MIC ([1]; Acinetobacter baumannii, ATCC19606, read-out: MIC of rifampicin alone, in μM): 19.4 µM

Polymyxin B
MIC, E. coli UAMS-ECPR1 (E. coli UAMS-ECPR1): 32 µg/mL
MIC, Klebsiella pneumoniae AR 0109 [16]: 16 to 32 µg/mL
MIC, K. pneumoniae UAMS-KPPR1 (K. pneumoniae UAMS-KPPR1): >32 µg/mL
MIC, K. pneumoniae UAMS-KPPR3 (K. pneumoniae UAMS-KPPR3): >32 µg/mL
MIC, E. coli UAMS-ECPR2 (E. coli UAMS-ECPR2): 32 µg/mL
